Source: PubChem BioAssay
The source made the active and inactive calls.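 The calls were made as follows, unless noted: active = NADPH fluorescence slope more negative than the mean of all samples by about 3 SD, 99.7% confidence; inactive = the rest.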

Assays:
[1] = inhibitors of TNFa-induced NFkB p65 translocation, primary screen, imaging, HUVEC, MLSMR starter and 10KST1 sets (AID 438;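 active = inhibition above 20% together with a positive visual image hit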;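 also: compound added about 3h40 before a 20 min TNFalpha stimulation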;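 as to inhibition: signal is the nuclear over cytoplasmic p65 intensity ratio per well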); settings: HUVEC TNFa-induced p65 nuclear translocation; cell count: measured here: nuclei count (cytotoxicity indicator), at 2.08 µM; inhibition: at 2 µM, stronger effect = higher value, 0% TNFa-plus-vehicle, 100% no-TNFa wells
[2] = endothelial E-selectin expression blockers – imaging, HUVEC, immunofluorescence, MLSMR starter and 10KST1 sets, primary screen (AID 487;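 active = visually confirmed hit in the image check and inhibition above 20%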;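 as to inhibition: signal is fraction of cell area covered by stained E-selectin grains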;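 as to nuclei count: 100% = median nuclei count of all wells on the same plate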); settings: HUVEC TNFalpha-induced E-selectin immunofluorescence imaging, at 2 µM; inhibition: stronger effect = higher value; nuclei count: measured here: cell number, toxicity
[3] = Primary imaging screen for DUSP6 inhibitors that restore phospho-Erk in transfected HeLa cells, chemical complementation (AID 609;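 active = compounds giving at least 50% inhibition in the cell-based MKP-3 phosphatase rescue imaging test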;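 as to inhibition: phospho-Erk level distribution per well compared with pooled transfected vehicle control wells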); settings: HeLa MKP-3 transfected, phospho-Erk imaging KS statistic, at 10 µM, cells stimulated with TPA for 15 min
[4] = target: Dual specificity protein phosphatase 6 (Homo sapiens) (UniProt Q16828); assay: as above; settings: HeLa MKP-3 transfected, phospho-Erk imaging KS statistic; at 10 µM; stronger effect = higher value; cells stimulated with TPA for 15 min
Dual specificity protein phosphatase 6 (Homo sapiens), sequence (Q16828 whole entry, looked up): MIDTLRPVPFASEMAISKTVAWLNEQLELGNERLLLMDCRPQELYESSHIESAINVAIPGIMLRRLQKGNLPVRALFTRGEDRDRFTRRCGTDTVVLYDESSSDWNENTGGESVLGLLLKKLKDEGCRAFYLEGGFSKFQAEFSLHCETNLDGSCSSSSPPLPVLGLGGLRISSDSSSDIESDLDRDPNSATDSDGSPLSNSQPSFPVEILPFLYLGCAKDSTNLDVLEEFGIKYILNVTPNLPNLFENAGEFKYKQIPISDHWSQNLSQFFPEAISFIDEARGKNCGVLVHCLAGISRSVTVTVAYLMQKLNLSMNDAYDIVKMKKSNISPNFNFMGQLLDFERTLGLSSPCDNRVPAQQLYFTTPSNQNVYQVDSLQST

[5] = target: Voltage-gated potassium channel subunit beta-2 (Rattus norvegicus) (UniProt P62483); assay: inhibitors of rat Kvbeta2 reductase activity – biochemical, NADPH fluorescence, primary screen (AID 622;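 active = fluorescence slope higher than the sample average by over 3 SD, cut at about -0.22 in these data, passing the limit was not always enough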;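 also: slope of raw intensity against log time taken from 70 to 1610 s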); settings: recombinant KvBeta, 4-cyanobenzaldehyde reduction, at 10 µM, stronger effect = higher value
Voltage-gated potassium channel subunit beta-2 (Rattus norvegicus), sequence (P62483 whole entry, looked up): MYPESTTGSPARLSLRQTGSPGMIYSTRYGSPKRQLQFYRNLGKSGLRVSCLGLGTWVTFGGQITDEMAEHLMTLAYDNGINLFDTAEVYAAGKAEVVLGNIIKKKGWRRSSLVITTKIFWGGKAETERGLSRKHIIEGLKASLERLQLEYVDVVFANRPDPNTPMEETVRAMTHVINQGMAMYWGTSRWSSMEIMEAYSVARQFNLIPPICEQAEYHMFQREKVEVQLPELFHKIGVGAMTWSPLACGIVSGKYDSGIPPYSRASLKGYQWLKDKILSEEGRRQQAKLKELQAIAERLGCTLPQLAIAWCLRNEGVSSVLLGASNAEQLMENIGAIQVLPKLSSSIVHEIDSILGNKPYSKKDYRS

[6] = target: Voltage-gated potassium channel subunit beta-2 (Rattus norvegicus) (UniProt P62483); assay: enhancers of rat Kvbeta2 NADPH turnover – biochemical, NADPH fluorescence, primary screen (AID 623); settings: Recombinant KvBeta, NADPH fluorescence decrease slope, 10 min; at 10 µM; stronger effect = lower value;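 also: fluorescence intensity change per second fitted from 20 to 320 s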
[7] = target: Alpha-2C adrenergic receptor (Homo sapiens) (UniProt P18825); assay: compounds altering alpha2C-coupled GIRK flux – cell-based, HEK293 alpha2C/GIRK1/2, thallium flux, primary screen (AID 624;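 active = fluorescence slope after compound addition differing from the mean of all screened samples at 99.7% confidence, in either direction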;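 also: slope of fluorescence ratio to pre-addition baseline per second over 15 to 24 s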); settings: thallium flux BTC fluorescence, at 10 µM, actives lie on both sides
Alpha-2C adrenergic receptor (Homo sapiens), sequence (P18825 whole entry, looked up): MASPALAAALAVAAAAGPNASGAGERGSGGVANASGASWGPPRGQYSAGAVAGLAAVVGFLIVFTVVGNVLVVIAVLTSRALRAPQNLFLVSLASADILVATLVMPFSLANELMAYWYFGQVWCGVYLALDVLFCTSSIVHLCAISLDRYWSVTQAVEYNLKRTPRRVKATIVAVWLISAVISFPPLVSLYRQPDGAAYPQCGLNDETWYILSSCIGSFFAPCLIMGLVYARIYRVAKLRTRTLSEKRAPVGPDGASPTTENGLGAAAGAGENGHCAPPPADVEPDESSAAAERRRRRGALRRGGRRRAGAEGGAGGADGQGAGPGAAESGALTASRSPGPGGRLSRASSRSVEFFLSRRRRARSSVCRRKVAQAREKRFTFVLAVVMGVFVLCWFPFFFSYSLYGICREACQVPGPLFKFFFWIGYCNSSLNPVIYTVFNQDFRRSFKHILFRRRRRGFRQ

[8] = inhibitors of larval lipid processing in zebrafish, primary screen, whole organism, PED6 fluorescence, gall bladder and intestine (AID 686;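 active = a full or partial loss of lipid-probe fluorescence in the fish gall bladder, intestine or both, judged by eye; inactive = no fluorescence loss, or compound toxic to the fish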;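 also: larvae 5 to 7 days old with five fish per well; signal comes from phospholipase A2 cleavage of quenched PED6 carried via bile; overnight exposure to compound and PED6 before scoring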); settings: Zebrafish larvae PED6 lipid processing, fluorescence scoring; screened at 20 µM (by protocol)
Method in brief: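 Also added: quenched phospholipase substrate PED6, 100 nM final, ingested by larvae; System: zebrafish larvae, 5-7 d; Quantity: 5 larvae per well; Compound: 20 µM single dose; Schedule: overnight compound and PED6 incubation; Read-out: visual per-well fluorescence inhibition score; Measured by: By-eye fluorescence microscopy; Medium: E3.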

[9] = loss of swimming-algae plug formation – whole organism, Chlamydomonas reinhardtii, WT vs cilia-less mutant, absorbance, 96-well, primary screen (AID 463189;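 active = inhibition at or above 50% relative to wild type and mutant plate controls; inactive = inhibition below 50%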;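 also: 0% = wild type cc124 cells in DMSO and 100% = ciliumless bld1 mutant cells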); settings: Chlamydomonas reinhardtii gravitaxis, OD600 absorbance, 2 days; at 10 µM; stronger effect = higher value
[10] = measured here: cell density z-score
[11] = measured here: nuclear c-Myc green intensity z-score
[12] = measured here: nuclear pErk red intensity z-score, stronger effect = higher value

Compound | cell count [1] | inhibition [1] | inhibition [2] | nuclei count [2] [%] | z-score [3, 10] | z-score [3, 11] | z-score [3, 12] | inhibition [4] | fluorescence slope [5] | NADPH fluorescence slope [6] | slope [7] | outcome [8] | inhibition [9]
O=C1OC(Nc2ccc(Br)cc2F)c2ccccc21 (stereo unspecified) | 426 | -1.6% (inactive) | -16.9% (inactive) | 149 | 0.057 | -0.568 | 0.211 | -2.91% (inactive) | -0.383 (inactive) | -4.6e-05 (inactive) | 0.00575 (inactive) | inactive | -4.19% (inactive)
CN1C2C=C3C(C#N)=C(N)C(C#N)(C#N)[C@@H](c4cccs4)C3C1CC2 (stereo partly specified) | 494 | -6.5% (inactive) | -7.4% (inactive) | 116 | 0.352 | -1.56 | 0.939 | 22.7% (inactive) | -0.419 (inactive) | 2.6e-06 (inactive) | 0.00481 (inactive) | inactive | -3.84% (inactive)
Cc1c(C(Nc2ccccn2)c2ccccc2)c(=O)n(-c2ccccc2)n1C (stereo unspecified) | 522 | -5.3% (inactive) | -96.1% (inactive) | 136 | -0.885 | 0.0466 | 1.12 | -9.7% (inactive) | -0.508 (inactive) | -9.6e-05 (inactive) | 0.00524 (inactive) | inactive | 23.1% (inactive)
CC1(C)Cc2c(oc3ncn4ncnc4c23)CO1 | 587 | -8.9% (inactive) | -143% (inactive) | 102 | -0.312 | -1.57 | 0.382 | 13.2% (inactive) | -0.569 (inactive) | -8.8e-05 (inactive) | 0.00443 (inactive) | inactive | 18.4% (inactive)
CC1(C)Cc2c(C#N)c(OCC(=O)c3ccc(Cl)cc3)nc(-c3ccoc3)c2CO1 | 654 | -2.9% (inactive) | 20% (inactive) | 170 | -0.432 | -0.355 | 0.479 | 13.2% (inactive) | -0.487 (inactive) | -4.2e-05 (inactive) | 0.00736 (inactive) | inactive | 40.4% (inactive)
CCOC(=O)COc1nc(N(C)C)nc(N(C)C)n1 | 634 | -15% (inactive) | -349% (inactive) | 183 | 0.237 | 0.0213 | 0.713 | 7.48% (inactive) | -0.492 (inactive) | -0.000101 (inactive) | 0.00583 (inactive) | inactive | -0.47% (inactive)
CC1(C)Cc2c(C#N)c(SCC(=O)c3ccccc3)nc(N3CCCC3)c2CO1 | 520 | -6.5% (inactive) | 15.1% (inactive) | 115 | 1.33 | -0.926 | -0.674 | 9.82% (inactive) | -0.395 (inactive) | 8.2e-06 (inactive) | 0.00654 (inactive) | inactive | 46.4% (inactive)
COc1cccc(C2=CC(c3ccccc3)n3ncnc3N2)c1 (stereo unspecified) | 565 | 3.2% (inactive) | 36.2% (inactive) | 163 | -0.222 | -0.0591 | 0.0878 | -8.76% (inactive) | -0.0434 (active) | -2e-07 (inactive) | 0.00478 (inactive) | inactive | 10.9% (inactive)
CCN(CC)CCCn1c(C)cc2c(c1=O)C(c1ccccc1)C(C#N)=C(N)O2 (stereo unspecified) | 417 | 11.8% (inactive) | -54.2% (inactive) | 140 | -0.637 | 0.212 | 1.28 | 0.671% (inactive) | -0.395 (inactive) | -3.1e-05 (inactive) | 0.0067 (inactive) | inactive | -1.93% (inactive)
CCOC(=O)c1[nH]c2ccc(OC)cc2c1NC(=O)CN1CCN(c2ccccn2)CC1 | 551 | -8.8% (inactive) | -2.8% (inactive) | 157 | -0.126 | 0.554 | 1.04 | -14% (inactive) | -0.16 (inactive) | 2.2e-06 (inactive) | 0.00466 (inactive) | inactive | -9.68% (inactive)
Cc1ccc2[nH]c3c(N4CCCCCC4)ncnc3c2c1 | 377 | -11.4% (inactive) | -85.7% (inactive) | 159 | 1.13 | -0.284 | -0.123 | -3.5% (inactive) | -0.44 (inactive) | -0.000151 (inactive) | 0.00355 (inactive) | inactive | -9.6% (inactive)
CC1(C)Cc2c(sc3[nH]c(=S)n(Cc4ccco4)c(=O)c23)CO1 | 541 | -15.5% (inactive) | -74.4% (inactive) | 117 | -0.898 | -0.375 | -0.762 | -2.69% (inactive) | -0.361 (inactive) | 2.2e-05 (inactive) | 0.0124 (active) | inactive | -12.6% (inactive)
O=C(O)c1cnn2c(C(F)(F)F)cc(-c3ccco3)nc12 | 416 | 1.3% (inactive) | -45.3% (inactive) | 96.3 | 1.16 | -0.0109 | -0.464 | 9.39% (inactive) | -0.48 (inactive) | -7.9e-05 (inactive) | 0.005 (inactive) | inactive | 17.4% (inactive)
COC(=O)CC1=C(C(=O)OC)C(c2ccc3c(c2Cl)OCO3)C(C#N)=C(N)O1 (stereo unspecified) | 505 | -3% (inactive) | -43.9% (inactive) | 146 | 1.11 | -0.928 | -0.541 | 15% (inactive) | -0.319 (inactive) | -2.9e-06 (inactive) | 0.00617 (inactive) | inactive | 21.8% (inactive)
O=S(=O)(c1ccc(Cl)cc1)N1CCC(N2CCCCCC2)CC1 | 450 | -23.8% (inactive) | -135% (inactive) | 160 | -0.279 | -1.42 | 0.26 | 11% (inactive) | -0.321 (inactive) | 6.3e-06 (inactive) | 0.0047 (inactive) | inactive | 121% (active)
C[C@@H]1C[C@H](Nc2ccccc2)c2ccccc2N1C(=O)c1cccnc1 | 539 | -1.7% (inactive) | 3.9% (inactive) | 159 | 2.9 | -1.02 | 0.461 | 25.7% (inactive) | -0.265 (inactive) | 6.9e-06 (inactive) | 0.00503 (inactive) | inactive | 0.503% (inactive)
CCOC(=O)c1c(C)[nH]sc1=S | 569 | -2.6% (inactive) | 42.2% (inactive) | 95.8 | -1.01 | 0.222 | 0.907 | 9.82% (inactive) | -0.335 (inactive) | -1.2e-06 (inactive) | 0.00974 (inactive) | inactive | 30.1% (inactive)
N#CC1=C2SCC(O)(c3ccccc3)N2C(=O)CC1c1ccccc1 (stereo unspecified) | 487 | 0.4% (inactive) | -39.3% (inactive) | 98.1 | -0.384 | -0.62 | 2.84 | -3.98% (inactive) | -0.459 (inactive) | -0.00022 (inactive) | 0.00444 (inactive) | inactive | 13.3% (inactive)
Cc1ccc2[nH]c(CCN(C)C)c(CC#N)c2c1 | 564 | 4.9% (inactive) | -74.2% (inactive) | 206 | -1.01 | -0.567 | 1.52 | 18.6% (inactive) | -0.364 (inactive) | -2.8e-05 (inactive) | 0.0055 (inactive) | inactive | 10.4% (inactive)
CN=C1c2c(-c3ccccc3)c3cc(OC)ccc3n2CCN1C | 531 | -21.3% (inactive) | -137% (inactive) | 145 | 0.562 | 0.295 | -0.655 | -2.47% (inactive) | -0.118 (active) | -9.2e-06 (inactive) | 0.00488 (inactive) | inactive | 2.56% (inactive)
Cc1ccc(-n2c(=O)c3c4c(sc3n3c(C)nnc23)COC(C(C)C)C4)cc1 (stereo unspecified) | 551 | -2.6% (inactive) | -1.3% (inactive) | 122 | 0.656 | -0.667 | -0.392 | 9.82% (inactive) | -0.411 (inactive) | 2.1e-05 (inactive) | 0.00541 (inactive) | inactive | 49.1% (inactive)
CCOC(=O)CCc1c(C)c(C#N)c2nc3ccccc3n2c1-n1ccnc1 | 559 | -4.6% (inactive) | -37.8% (inactive) | 140 | 1.11 | -0.305 | 0.783 | 25.8% (inactive) | -0.172 (inactive) | -3.3e-07 (inactive) | 0.0062 (inactive) | inactive | -3.19% (inactive)
CCc1nc(SCc2cccnc2)c(C#N)cc1C | 594 | -3.5% (inactive) | -81.5% (inactive) | 176 | 0.241 | -0.223 | -1.08 | 2.46% (inactive) | -0.341 (inactive) | 8.2e-06 (inactive) | 0.00538 (inactive) | inactive | 50.3% (active)
COc1cc([C@@H]2[C@H]3CNCC=C3C(C#N)=C(N)C2(C#N)C#N)ccc1OC(C)C | 520 | -3.4% (inactive) | -13.2% (inactive) | 156 | -0.404 | -0.17 | -2.38 | 2.46% (inactive) | -0.251 (inactive) | 7.5e-06 (inactive) | 0.00559 (inactive) | inactive | -1.69% (inactive)
Clc1ccc2nc(CSc3nc4ccccc4o3)cn2c1 | 405 | -12.3% (inactive) | -79.3% (inactive) | 99.4 | -0.399 | -0.856 | -1.36 | 11.9% (inactive) | -0.49 (inactive) | -0.000153 (inactive) | 0.00552 (inactive) | inactive | -14.7% (inactive)
Clc1ccc(-c2nnc3sc(Cc4cccs4)nn23)c(Cl)c1 | 664 | 0.3% (inactive) | -136% (inactive) | 169 | 0.203 | 0.587 | -0.53 | -9.66% (inactive) | -0.43 (inactive) | -0.00015 (inactive) | 0.00477 (inactive) | inactive | 37.7% (inactive)
CC1CN(C2CCN(S(=O)(=O)Cc3ccccc3)CC2)CC(C)O1 (stereo unspecified) | 355 | -15.2% (inactive) | -254% (inactive) | 179 | 0.356 | 0.313 | 0.176 | 5.57% (inactive) | -0.391 (inactive) | -1.6e-05 (inactive) | 0.00538 (inactive) | inactive | 32.6% (inactive)
